Measurements taken from ChEMBL document CHEMBL1129431, “Derivatives of (R)- and (S)-5-fluoro-8-hydroxy-2-(dipropylamino)tetralin: synthesis and interactions with 5-HT1A receptors” (J Med Chem, 1996).
“And” between values parts separate entries of the source, which are not always exact repeats. Identical values can stand only once.

Tests used:
[1] = target: T1, 5-hydroxytryptamine receptor 1A (Rattus norvegicus, UniProt P19327); assay: Binding affinity against rat hippocampal 5-hydroxytryptamine 1A (5-HT1A) receptor determined using [3H]8-OH-DPAT as radioligand; format: tissue-based, Hippocampus
T1 sequence (P19327 whole entry): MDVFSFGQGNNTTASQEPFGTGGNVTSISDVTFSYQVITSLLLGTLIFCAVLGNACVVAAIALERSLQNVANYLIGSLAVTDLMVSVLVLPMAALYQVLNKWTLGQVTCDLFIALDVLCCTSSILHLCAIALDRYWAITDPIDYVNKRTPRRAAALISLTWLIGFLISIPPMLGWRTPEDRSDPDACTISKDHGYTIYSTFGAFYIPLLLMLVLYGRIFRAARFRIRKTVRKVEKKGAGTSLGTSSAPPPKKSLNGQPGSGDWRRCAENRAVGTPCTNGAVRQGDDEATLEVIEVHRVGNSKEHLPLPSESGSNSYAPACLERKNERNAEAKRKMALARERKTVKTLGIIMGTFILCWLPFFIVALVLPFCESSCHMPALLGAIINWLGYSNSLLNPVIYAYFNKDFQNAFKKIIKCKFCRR

[2] = target: T2, 5-hydroxytryptamine receptor 1A (Rattus norvegicus) (UniProt P19327); assay: Effect on 5-hydroxytryptamine 1A receptor mediated inhibition of VIP-stimulated cAMP production at dose of 10 uM; format: functional; settings: values are per cent of control
T2 sequence (whole entry): T1 sequence (P19327 whole entry)
In short: (§1)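 GH4ZD10 cells expressing rat 5-HT1A receptors were detached with EBSS plus 1 mM EDTA and resuspended to ~1×10^7 cells/mL in Ham's F10 with 0.01% ascorbic acid and 0.1 mM IBMX. After 1 h preincubation at 37 °C they were diluted to 0.8-1.5×10^6 cells/mL, then incubated 20 min at 37 °C with VIP (39 nM final) plus compound, alone or with 5-HT, in duplicate. The reaction was stopped by boiling. cAMP was measured in triplicate by protein-binding assay and expressed as % of the VIP-stimulated response.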

[3] = target: T2, 5-hydroxytryptamine receptor 1A (Rattus norvegicus); assay: Effect on 5-hydroxytryptamine 1A receptor mediated inhibition of VIP-stimulated cAMP production at dose of 0.1 uM + 1 uM 5-HT.; format: functional; settings: values are per cent of control; in short: as §1
[4] = target: T2, 5-hydroxytryptamine receptor 1A (Rattus norvegicus); assay: Effect against 5-hydroxytryptamine 1A receptor mediated inhibition of VIP-stimulated cAMP production at 0.1 uM dose; format: functional; settings: values are per cent of control; in short: as §1
[5] = target: T2, 5-hydroxytryptamine receptor 1A (Rattus norvegicus); assay: Effect on 5-hydroxytryptamine 1A receptor mediated inhibition of VIP-stimulated cAMP production at dose of 1 uM; format: functional; settings: values are per cent of control; in short: as §1
[6] = target: T2, 5-hydroxytryptamine receptor 1A (Rattus norvegicus); assay: Effect on 5-hydroxytryptamine 1A receptor mediated inhibition of VIP-stimulated cAMP production at dose of 50 uM; format: functional; settings: values are per cent of control
In short: (§2)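 GH4ZD10 cells expressing rat 5-HT1A receptors, detached with EDTA-supplemented Ca/Mg-free EBSS and resuspended in Ham's F10 with 0.01% ascorbic acid and 0.1 mM IBMX. Preincubated 1 h at 37 °C, then 0.8-1.5×10^6 cells/mL incubated 20 min at 37 °C with VIP (39 nM final) plus compounds. Duplicate samples stopped by boiling. cAMP measured in triplicate by protein-binding assay. Results are given as % of the VIP-stimulated response.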

[7] = target: T2, 5-hydroxytryptamine receptor 1A (Rattus norvegicus); assay: Effect on 5-hydroxytryptamine 1A receptor mediated inhibition of VIP-stimulated cAMP production at dose of 0.05 uM; format: functional; settings: values are per cent of control; in short: as §2
[8] = target: T2, 5-hydroxytryptamine receptor 1A (Rattus norvegicus); settings: 0.05 uM
[9] = target: T2, 5-hydroxytryptamine receptor 1A (Rattus norvegicus); assay: Effect on 5-hydroxytryptamine 1A receptor mediated inhibition of VIP-stimulated cAMP production at dose of 30 uM; format: functional; settings: values are per cent of control; in short: as §1
[10] = target: T2, 5-hydroxytryptamine receptor 1A (Rattus norvegicus); assay: Effect on 5-hydroxytryptamine 1A receptor mediated inhibition of VIP-stimulated cAMP production at dose of 1 uM+ 10 uM 5-HT.; format: functional; settings: values are per cent of control; in short: as §1
[11] = target: T2, 5-hydroxytryptamine receptor 1A (Rattus norvegicus); assay: (§3) Effect on 5-hydroxytryptamine 1A receptor mediated inhibition of VIP-stimulated cAMP production at dose of 1 uM+ 50 uM 5-HT.; format: functional; settings: values are per cent of control; in short: as §2
[12] = target: T2, 5-hydroxytryptamine receptor 1A (Rattus norvegicus); assay: as §3; format: functional; settings: values are per cent of control; in short: as §1; remark: listed apart in the source
[13] = target: T2, 5-hydroxytryptamine receptor 1A (Rattus norvegicus); assay: Effect on 5-hydroxytryptamine 1A receptor mediated inhibition of VIP-stimulated cAMP production at dose of 0+ 1 uM 5-HT.; format: functional; settings: values are per cent of control; in short: as §2
[14] = target: T2, 5-hydroxytryptamine receptor 1A (Rattus norvegicus); assay: Effect on 5-hydroxytryptamine 1A receptor mediated inhibition of VIP-stimulated cAMP production at dose of 1 uM+ 1 uM 5-HT.; format: functional; settings: values are per cent of control; in short: as §2
[15] = target: T2, 5-hydroxytryptamine receptor 1A (Rattus norvegicus); assay: Effect on 5-hydroxytryptamine 1A receptor mediated inhibition of VIP-stimulated cAMP production at dose of 0.1 uM + 0.1 uM 5-HT.; format: functional; settings: values are per cent of control; in short: as §2
[16] = target: T2, 5-hydroxytryptamine receptor 1A (Rattus norvegicus); assay: (§4) Effect on 5-hydroxytryptamine 1A receptor mediated inhibition of VIP-stimulated cAMP production at dose of 0.1 uM + 10 uM 5-HT.; format: functional; settings: values are per cent of control; in short: as §2
[17] = target: T2, 5-hydroxytryptamine receptor 1A (Rattus norvegicus); assay: as §4; format: functional; settings: values are per cent of control; in short: as §1; remark: listed apart in the source
[18] = target: T2, 5-hydroxytryptamine receptor 1A (Rattus norvegicus); assay: Effect on 5-hydroxytryptamine 1A receptor mediated inhibition of VIP-stimulated cAMP production at dose of 1 uM+ 0.1 uM 5-HT.; format: functional; settings: values are per cent of control; in short: as §2

SMILES | Ki [1] | response, % of control [3] | response, % of control [5] | also measured
CCCN(CCC)[C@@H]1CCc2c(F)ccc(OS(=O)(=O)C(F)(F)F)c2C1 [listing 1 of 2 here] | 18.5 nM | – | – | –
CCCN(CCC)[C@H]1CCc2c(F)ccc(-c3cccs3)c2C1 [listing 1 of 2 here] | – | 57% | 96% | response, % of control [2]: 88%; response, % of control [4]: 99%
CCCN(CCCCN1C(=O)CC2(CCCC2)CC1=O)[C@H]1CCc2c(F)ccc(O)c2C1 | 18.2 nM | – | 91% | response, % of control [6]: 82%; response, % of control [7]: 95%; response, % of control [8]: 68%
CCCN(CCC)[C@@H]1CCc2c(F)ccc(-c3cccs3)c2C1 | – | 60% | 93% | response, % of control [2]: 79%; response, % of control [4]: 98%; response, % of control [9]: 61%; response, % of control [10]: 58%
CCCN(CCCCN1C(=O)CC2(CCCC2)CC1=O)[C@H]1CCc2c(F)ccc(OS(=O)(=O)C(F)(F)F)c2C1 | 177 nM | 68% | 90% | response, % of control [6]: 65%; response, % of control [7]: 98%
CCCN(CCCCN1C(=O)CC2(CCCC2)CC1=O)[C@@H]1CCc2c(F)ccc(C(C)=O)c2C1 | < 0.3 nM | 61% | 59% | response, % of control [6]: 48%; response, % of control [11]: 55%; response, % of control [7]: 50%
CCCN(CCC)[C@@H]1CCc2c(F)ccc(C(C)=O)c2C1 [listing 1 of 2 here] | 6.9 nM | – | – | –
CCCN(CCC)[C@H]1CCc2cccc(S(=O)(=O)C(F)(F)F)c2C1 | 9.5 nM | – | – | –
CCCN(CCCCN1C(=O)CC2(CCCC2)CC1=O)[C@@H]1CCc2c(F)ccc(OC)c2C1 | < 0.3 nM | 56% | 56% | response, % of control [6]: 41%; response, % of control [11]: 40%; response, % of control [7]: 62%
CCCN(CCC)[C@@H]1CCc2c(F)ccc(C(C)=O)c2C1 [listing 2 of 2 here] | 6.9 nM | – | – | –
CCCN(CCC)[C@@H]1CCc2c(F)cccc2C1 | 136 nM | – | – | –
CCCN(CCC)[C@@H]1CCc2cccc(-c3cccs3)c2C1 | 8.4 nM | – | – | –
CCCN(CCC)[C@H]1CCc2c(F)ccc(OS(=O)(=O)C(F)(F)F)c2C1 [listing 1 of 2 here] | 490 nM | – | – | –
CCCN(CCC)[C@H]1CCc2c(F)ccc(-c3cccs3)c2C1 [listing 2 of 2 here] | 32.7 nM | – | – | –
CCCN(CCC)[C@@H]1CCc2c(F)ccc(OS(=O)(=O)C(F)(F)F)c2C1 [listing 2 of 2 here] | – | 60% | 91% | response, % of control [2]: 61%; response, % of control [4]: 98%; response, % of control [9]: 48%; response, % of control [10]: 52%
CCCN(CCC)[C@H]1CCc2c(F)ccc(C(C)=O)c2C1 | – | 57% | 98% | response, % of control [2]: 97%; response, % of control [4]: 90%
CCCN(CCC)[C@H]1CCc2c(F)cccc2C1 | – | 61% | 86% | response, % of control [6]: 86%; response, % of control [12]: 73%; response, % of control [4]: 85%
CCCN(CCCCN1C(=O)CC2(CCCC2)CC1=O)[C@@H]1CCc2c(F)ccc(-c3ccco3)c2C1 | 1.1 nM | – | 60% | response, % of control [13]: 62%; response, % of control [14]: 60%; response, % of control [15]: 57%; response, % of control [16]: 54%
CCCN(CCC)[C@@H]1CCc2c(F)ccc(-c3ccco3)c2C1 | – | 60% | 97% | response, % of control [17]: 61%; response, % of control [2]: 84%; response, % of control [4]: 106% and 98%; response, % of control [9]: 79%
CCCN(CCC)[C@@H]1CCc2cccc(S(=O)(=O)C(F)(F)F)c2C1 | 3.8 nM | – | – | –
CCCN(CCC)[C@H]1CCc2c(F)ccc(OS(=O)(=O)C(F)(F)F)c2C1 [listing 2 of 2 here] | 490 nM | – | – | –
CCCN(CCCCN1C(=O)CC2(CCCC2)CC1=O)[C@H]1CCc2c(F)ccc(-c3ccco3)c2C1 | 7.5 nM | 62% | – | response, % of control [18]: 58% and 66%; response, % of control [10]: 68%
